Source: the RNAGym collection of RNA variant scans (doi:10.1126/science.aae0568)
Variants at the floor of the assay were thinned out.

B1: tRNA (parent)
chain: GUUCCGUUGGCGUAAUGGUAACGCGUCUCCCUCCUAAGGAGAAGACUGCGGGUUCGAGUCCCGUACGGAACG

Variants of: B1
Assay: yeast fitness relative to wild type (ratio to wild type); higher = fitter; tRNA-Arg(CCU), competitive growth, 37 C, YPD
Outline: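 For this measurement, the tRNA-Arg(CCU) gene was varied by chemical synthesis at a 3% per-site mutation rate across 69 sites, and each variant was placed at the native genomic locus in Saccharomyces cerevisiae. The pooled strains went through a 24-hour competition in YPD at 37°C in six parallel replicates, with amplicons from start and end populations read by 100-nucleotide paired-end sequencing. Darwinian fitness relative to wild type followed from the change in each genotype's frequency. Genotypes needed ≥ 100 starting reads, and estimates < 0.5 were set to 0.5.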
For GUUCCGUUGGCAUAAUGGUAACCAAUCUCCCUCCUAAGGAGAAGACUGCGGGUUCGAGUCCCGUACGGAACG, the yeast fitness was ≤ 0.5.
In the case of GUUCCGUUGGCAUAAUGGUAACCCGUCUCGCUCCUAUGGAGAAGACUGCGGGUUCGAGUCCUGUUCGGAACG, the yeast fitness is reported as ≤ 0.5.
For GUUCCGUUGGCAUAAUGGUAACCCGUCUCCCUCCUAAGGAGAAGACUGAGGGUUCGCGUCCCGUACGGAACG, the yeast fitness was ≤ 0.5.
Work on GUUCCGUUGGCAUAAUGGUAACCCGUCUCCCUCCUAAGGAGAAGACUGCGGGUUGGAGUCCCGUACGGCACG yielded a yeast fitness of 0.561.
With GUUCCGUUGGCAUAAUGGUAACCCGUCUCCCUCCUAAGGAGAAGACUGCGGGUUCGAGUCGCGUACGGAACG the yeast fitness was ≤ 0.5.
In the case of GUUCCGUUGGCAUAAUGGUAACCCAUCUCCCUCCUAAGGAGAAGACUGCGGGUUCGAGACCCAUACGGAACG, the yeast fitness is reported as ≤ 0.5.
In the case of GUUCCGUUGGCAUAAUGGUAACCCGUCUCCCUCCUAAGGAGAAGACUGCGGGUUCCAGUCGCGUACGGAACG, the yeast fitness is reported as ≤ 0.5.
Work on GUUCCGUUGGCAUAAUGGUAACGCAUCUCCCUCCUAAGGAGAAGACUGCGGGUUCGAGUCCCGUACGGAACG yielded a yeast fitness of 0.819.
Variant GUUCCGUUGGCAUAAUGGUAACGCAUCUCCCUCCUAAGGAGAAGACUGCGGGUUCGAGUCCCGUGCGGAACG has a yeast fitness of 0.682.
GUUCCGUUGGCAUAAUGGUAACGCAUCUCCCUCCUAAGGAGAAGACUGCGGGUUCGAGUCCCGUUCGGAACG showed a yeast fitness of 0.756.
For GUUCCGUUGGCAUAAUGGUAACGCAUCUCCCUCCUAAGGAGAAGACUACGGGUUCGAGUCCCGUACGGAACG, the yeast fitness was 0.66.
In the case of GUUCCGUUGGCAUAAUGGUAACGCAUCUCCCUCCUAAGGAGAAGACUGCGGGUUCAAGUCCCGUACGGAACG, the yeast fitness is reported as 0.599.
Variant GUUCCGUUGGCAUAAUGGUAACGCAUCUCCCUCCUAAGGAGAAGACUGCGGGUUCGAGUCCCGUACAGAACG has a yeast fitness of 0.625.
GUUCCGUUGGCAUAAUGGUAACGCGUCUCCCUCCUAAAGAGAAGACUGCGGGUUCGAGUCCCGUACGGAACG showed a yeast fitness of 0.728.
With GUUCCGUUGGCAUAAUGGUAACGCGUCUCCCUCCUAAAGAGAAGACUGCGGGUUCGAGUGCCGUACGGAACG the yeast fitness was ≤ 0.5.
For GUUCCGUUGGCAUAAUGGUAACGCGUCUCCCUCCUAAAGAGAAGACUGCGGGUUCCAGUCCAGUCCGGAACG, the yeast fitness was ≤ 0.5.
In the case of GUUCCGUUGGCAUAAUGGUAACGCGUCUCCCUCCUAACGAGAAGAGUGGGCGUUCGAGUCUCGUACGGAACG, the yeast fitness is reported as ≤ 0.5.
Work on GUUCCGUUGGCAUAAUGGUAACGCGUCUCCCUCCUAAGCAGAAGACUGCGGGUUCGAGUCCCGUAUGGAACG yielded a yeast fitness of 0.572.
In the case of GUUCCGUUGGCAUAAUGGUAACGCGUCUCCCUCCUAAGCAGAAGACUGCGGGUUCGAGUCCCGUACAGAACG, the yeast fitness is reported as ≤ 0.5.
GUUCCGUUGGCAUAAUGGUAACGCGUCUCCCUCCUAAGGAAAAGACUGCGGGUUCGAGUCCCGUACGGAACG showed a yeast fitness of 0.889.
In the case of GUUCCGUUGGCAUAAUGGUAACGCGUCUCCCUCCUAAGGACAAGACUGCGGGUUCGAGUCCCGUACGGAACG, the yeast fitness is reported as 0.864.
In the case of GUUCCGUUGGCAUAAUGGUAACGCGUCUCCCUCCUAAGGACAAGACUGCGGGUUCGAGUGCCGUACGGAUCG, the yeast fitness is reported as ≤ 0.5.
GUUCCGUUGGCAUAAUGGUAACGCGUCUCCCUCCUAAGGAGAAAACUGCGGGUUCGAGUCCCGUACGGAACG gave a yeast fitness of 0.935.
GUUCCGUUGGCAUAAUGGUAACGCGUCUCCCUCCUAAGGAGAAAACUGCGGGUUCGAGUCCCGUAUGGAACG showed a yeast fitness of 0.697.
In the case of GUUCCGUUGGCAUAAUGGUAACGCGUCUCCCUCCUAAGGAGAAAACUGCGGGUUCGAGUCCCGUACCGAACG, the yeast fitness is reported as 0.62.
With GUUCCGUUGGCAUAAUGGUAACGCGUCUCCCUCCUAAGGAGAACACUGCGGGUUCGAGUCCCGUACGGAACG the yeast fitness was 0.727.
GUUCCGUUGGCAUAAUGGUAACGCGUCUCCCUCCUAAGGAGAACACUGGGGGUUCGAGUCCCGUACGGAACG gave a yeast fitness of 0.799.
Work on GUUCCGUUGGCAUAAUGGUAACGCGUCUCCCUCCUAAGGAGAACACUGCGGGUUCGAGUCCCGUACAGAACG yielded a yeast fitness of 0.513.
For GUUCCGUUGGCAUAAUGGUAACGCGUCUCCCUCCUAAGGAGAAUACUGCGGGUUCGAGUCCCGUACGCAACG, the yeast fitness was ≤ 0.5.
With GUUCCGUUGGCAUAAUGGUAACGCGUCUCCCUCCUAAGGAGAAGACUACGGGUUCGAGUCCCGUAUAGAACG the yeast fitness was ≤ 0.5.
In the case of GUUCCGUUGGCAUAAUGGUAACGCGUCUCCCUCCUAAGGAGAAGACUCCGGGUUCGAGUCCCGUACCGAACG, the yeast fitness is reported as ≤ 0.5.
In the case of GUUCCGUUGGCAUAAUGGUAACGCGUCUCCCUCCUAAGGAGAAGACUCCGGGUUCGAGUCCCGUACGCAUCG, the yeast fitness is reported as ≤ 0.5.
Variant GUUCCGUUGGCAUAAUGGUAACGCGUCUCCCUCCUAAGGAGAAGACUGCAGGUUCGAGUCCCGUACGGAACG has a yeast fitness of 1.01.
For GUUCCGUUGGCAUAAUGGUAACGCGUCUCCCUCCUAAGGAGAAGACUGCAGGUUCGAGUACCGUACGGAACG, the yeast fitness was ≤ 0.5.
In the case of GUUCCGUUGGCAUAAUGGUAACGCGUCUCCCUCCUAAGGAGAAGACUGCCGGUUCGAGUCCCGUAUGGAACG, the yeast fitness is reported as ≤ 0.5.
Work on GUUCCGUUGGCAUAAUGGUAACGCGUCUCCCUCCUAAGGAGAAGACUGCCGGUUCGAGUCCCGUACGCAACG yielded a yeast fitness of 0.522.
GUUCCGUUGGCAUAAUGGUAACGCGUCUCCCUCCUAAGGAGAAGACUGCCGGUUCGAGUCCCGCACGGAACG gave a yeast fitness of 0.692.
With GUUCCGUUGGCAUAAUGGUAACGCGUCUCCCUCCUAAGGAGAAGACUGCGAGUUCGAGUCCCGUGCGGAACG the yeast fitness was ≤ 0.5.
